# In ChEMBL document CHEMBL5149984, “Discovery of HN37 as a Potent and Chemically Stable Antiepileptic Drug Candidate” (J Med Chem, 2021):
# Columns and labels:
# [1] = target: Potassium voltage-gated channel subfamily KQT member 2 (Rattus norvegicus) (UniProt O88943); test: Agonist activity at rat Kv7.2 channel expressed in CHO cells assessed as shift of half voltage of maximal activation at 10 uM by whole cell patch clamp based electrophysiological method; settings: filed as agonist
# In short: (§1)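 Rat KCNQ2 cotransfected with EGFP plasmid by Lipofectamine 3000 into CHO cells (DMEM/F12, 10% FBS; split 24 h before transfection). Whole-cell recording at room temperature. Pipette: 145 mM KCl, 1 mM MgCl2, 5 mM EGTA, 10 mM HEPES, 5 mM MgATP, pH 7.3. Bath, constantly perfused: 140 mM NaCl, 5 mM KCl, 2 mM CaCl2, 1.5 mM MgCl2, 10 mM glucose, 10 mM HEPES, pH 7.4. Signals filtered at 1 kHz. Compound at 10 μM. I/I0 is outward current amplitude with over without compound. ΔV1/2 is the shift in V1/2 from Boltzmann fits of activation curves. Mean ± SEM.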
# [2] = target: Potassium voltage-gated channel subfamily KQT member 2 (Rattus norvegicus) (UniProt O88943); test: Agonist activity at rat Kv7.2 channel expressed in CHO cells assessed as amplitude change of outward current at 10 uM by whole cell patch clamp based electrophysiological method; settings: filed as agonist; in short: as §1
# [3] = target: T1, Potassium voltage-gated channel subfamily KQT member 2/member 3 (Rattus norvegicus) (UniProt O88943+O88944); test: Agonist activity at rat KCNQ2/3 channel expressed in CHO cells assessed as shift of half voltage of maximal activation at 10 uM by patch clamp method; assay type: cell-based; settings: filed as agonist
# In short: (§2)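 Whole-cell patch clamp at room temperature on CHO cells (DMEM/F12, 10% FBS) transiently co-transfected with EGFP and hKCNQ1, rKCNQ2, rKCNQ3 A278T, hKCNQ4 or hKCNQ5; KCNQ2/3 at 1:1 cDNA ratio. Pipette solution 145 mM KCl, 5 mM MgATP, pH 7.3; bath 140 mM NaCl, 5 mM KCl, pH 7.4, under perfusion. V1/2 from Boltzmann fits; I/I0 is current amplitude with versus without compound; n = 4−6.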
# [4] = target: Potassium voltage-gated channel subfamily KQT member 2 (Rattus norvegicus, UniProt O88943); test: Agonist activity at rat KCNQ2 channel expressed in CHO cells by patch clamp method; assay type: cell-based; in short: as §2
# Potassium voltage-gated channel subfamily KQT member 2, sequence (O88943 whole entry): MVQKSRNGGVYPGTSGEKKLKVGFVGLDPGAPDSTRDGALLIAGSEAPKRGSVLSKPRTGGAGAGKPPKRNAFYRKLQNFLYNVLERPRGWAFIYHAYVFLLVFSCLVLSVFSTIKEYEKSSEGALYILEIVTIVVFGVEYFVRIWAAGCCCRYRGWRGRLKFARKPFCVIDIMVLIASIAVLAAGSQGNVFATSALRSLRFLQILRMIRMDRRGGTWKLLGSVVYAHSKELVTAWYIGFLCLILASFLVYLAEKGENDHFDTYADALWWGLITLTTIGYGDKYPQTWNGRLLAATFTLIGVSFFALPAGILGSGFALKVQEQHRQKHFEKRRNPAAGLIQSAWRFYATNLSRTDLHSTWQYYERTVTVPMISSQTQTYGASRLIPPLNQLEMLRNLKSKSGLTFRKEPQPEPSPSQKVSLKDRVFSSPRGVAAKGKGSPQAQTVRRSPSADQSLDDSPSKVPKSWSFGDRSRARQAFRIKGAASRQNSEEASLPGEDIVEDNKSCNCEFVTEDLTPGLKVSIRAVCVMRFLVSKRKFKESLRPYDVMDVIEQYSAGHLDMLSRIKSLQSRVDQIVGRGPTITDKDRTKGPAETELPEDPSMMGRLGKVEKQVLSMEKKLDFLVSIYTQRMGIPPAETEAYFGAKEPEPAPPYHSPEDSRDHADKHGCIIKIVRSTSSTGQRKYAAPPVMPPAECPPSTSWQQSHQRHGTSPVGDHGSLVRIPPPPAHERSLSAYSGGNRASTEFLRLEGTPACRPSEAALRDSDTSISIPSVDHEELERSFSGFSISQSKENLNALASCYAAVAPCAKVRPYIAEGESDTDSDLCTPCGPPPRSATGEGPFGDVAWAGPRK
# [5] = target: Potassium voltage-gated channel subfamily KQT member 2/member 3 (Rattus norvegicus, UniProt O88943+O88944); test: Agonist activity at rat KCNQ2/3 channel expressed in CHO cells by patch clamp method; assay type: cell-based; in short: as §2
# Potassium voltage-gated channel subfamily KQT member 2/member 3, sequence (O88943 whole entry): as above
# Potassium voltage-gated channel subfamily KQT member 2/member 3, sequence (O88944 whole entry): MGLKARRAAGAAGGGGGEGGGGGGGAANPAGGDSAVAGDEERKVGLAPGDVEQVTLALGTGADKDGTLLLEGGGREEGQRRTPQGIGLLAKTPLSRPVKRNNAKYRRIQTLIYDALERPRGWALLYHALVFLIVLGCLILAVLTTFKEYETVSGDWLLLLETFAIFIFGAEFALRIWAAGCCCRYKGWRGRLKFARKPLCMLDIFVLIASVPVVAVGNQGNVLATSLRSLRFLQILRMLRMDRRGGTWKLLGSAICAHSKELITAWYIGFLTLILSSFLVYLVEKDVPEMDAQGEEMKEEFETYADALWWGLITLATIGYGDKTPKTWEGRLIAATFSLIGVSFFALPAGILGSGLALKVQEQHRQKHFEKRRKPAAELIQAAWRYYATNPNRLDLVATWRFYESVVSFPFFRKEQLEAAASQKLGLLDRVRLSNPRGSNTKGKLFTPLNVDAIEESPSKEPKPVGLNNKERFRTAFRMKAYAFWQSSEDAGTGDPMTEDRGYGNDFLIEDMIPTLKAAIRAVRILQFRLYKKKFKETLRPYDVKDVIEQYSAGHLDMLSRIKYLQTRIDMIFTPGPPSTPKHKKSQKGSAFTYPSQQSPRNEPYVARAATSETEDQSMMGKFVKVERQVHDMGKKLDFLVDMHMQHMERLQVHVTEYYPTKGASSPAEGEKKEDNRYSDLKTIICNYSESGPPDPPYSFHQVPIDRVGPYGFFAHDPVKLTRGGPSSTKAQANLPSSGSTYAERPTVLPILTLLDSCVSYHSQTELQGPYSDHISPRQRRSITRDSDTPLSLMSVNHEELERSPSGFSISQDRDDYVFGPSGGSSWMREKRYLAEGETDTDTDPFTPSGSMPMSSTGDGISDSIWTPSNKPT
# Mus musculus [6] = test: Anticonvulsant activity in po dosed MES induced Kunming mouse model of seizure; assay type: functional
# In short: (§3)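 MES test in male KM mice. Compounds freshly suspended in 0.5% CMC-Na and given by gavage at 20 mL/kg; 160 V stimulus through ear clips. Protection scored as absence of hindlimb tonic extension; time course at 0.25, 0.5, 1 and 2 h, otherwise tested at 1 h. ED50 from dose−response by nonlinear regression; Fisher's exact test versus vehicle.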
# Mus musculus [7] = organism: Mus musculus; test: Anticonvulsant activity in MES induced Kunming mouse model of seizure assessed as EC50 in plasma; assay type: functional, organism-based
# In short: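 After the MES test in KM mice (oral dosing in 0.5% CMC-Na, 1 h), animals were killed immediately and plasma and brain concentrations were measured by LC−MS/MS. EC50 from concentration−response curves of protection against plasma concentration, by nonlinear regression.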
# [8] = Neurotoxicity in Kunming mouse assessed as motor impairment rate at 300 mg/kg, po after 1 hr by rotarod test; assay type: toxicity, organism-based; settings: in vivo
# In short: (§4)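 Male KM mice dosed intragastrically with compound freshly suspended in 0.5% CMC-Na. Rotarod performance scored 1 h after dosing as the fraction of animals showing motor impairment. Fisher's exact test versus vehicle; TD50 from nonlinear dose−response fit.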
# [9] = Neurotoxicity in Kunming mouse assessed as motor impairment rate at 60 mg/kg, po after 1 hr by rotarod test; assay type: toxicity, organism-based; settings: in vivo; in short: as §4
# Mus musculus [10] = organism: Mus musculus; test: Anticonvulsant activity in Kunming mouse assessed as reduction in MES-induced seizure after 1 hr; assay type: functional; in short: as §3
# Mus musculus [11] = organism: Mus musculus; test: Anticonvulsant activity in Kunming mouse assessed as reduction in Sc-PTZ induced seizure after 1 hr; assay type: functional
# In short: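 sc-PTZ test in male KM mice. Compound suspended in 0.5% CMC-Na and given orally 1 h before PTZ (freshly dissolved in normal saline, 100 mg/kg). Protection against clonic seizures scored; ED50 by nonlinear regression.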
# Mus musculus [12] = organism: Mus musculus; test: Anticonvulsant activity in C57BL/6 mouse 6 Hz seizure model at 32 mA measured after 1 hr; assay type: functional
# Mus musculus [13] = organism: Mus musculus; test: Anticonvulsant activity in C57BL/6 mouse 6 Hz seizure model at 44 mA measured after 1 hr; assay type: functional
# [14] = AUC(0 to t) in Kunming mouse plasma at 5 mg/kg, po measured upto 24 hrs by LC-MS/MS method; assay type: ADME, organism-based; parameters: dose 5 mg/kg, time < 24 hrs, route po
# In short: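 KM male mice (18−24 g), fasted 12 h before and 2 h after dosing. HN37 given orally at 5 mg/kg in 5% DMSO/5% Tween 80/90% saline, or iv at 2 mg/kg after dilution in saline with 1% Tween 80; n = 3 per time point. Blood sampled 0.25–24 h (from 0.083 h after iv); whole brain taken after oral dosing. Plasma and brain extracted with acetonitrile, quantified by LC−MS/MS; AUC0−t by trapezoidal method.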
# [15] = Oral bioavailability in Kunming mouse plasma at 5 mg/kg measured upto 24 hrs by LC-MS/MS method; assay type: ADME, organism-based
# In short: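 Male KM mice (18−24 g) fasted 12 h before and 2 h after dosing, given 5 mg/kg orally in 5% DMSO/5% Tween 80/90% normal saline (n = 3 per time point). Aortic blood taken at 0.25–24 h and whole brain collected. Acetonitrile extraction with internal standard, then LC−MS/MS. Bioavailability calculated against the 2 mg/kg i.v. arm.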
# [16] = Tmax in Sprague-Dawley rat at 6 mg/kg, po measured upto 24 hrs by LC-MS/MS method; assay type: ADME, organism-based; settings: in vivo
# In short: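 Male SD rats (180–220 g) dosed orally at 2, 6 and 20 mg/kg, handled like the mice: fasting, 5% DMSO/5% Tween 80/saline vehicle, acetonitrile extraction, LC-MS/MS of plasma. In a separate set at 6 mg/kg p.o., blood and brain were sampled together.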
# [17] = Metabolic stability in monkey liver microsomes assessed as half life; assay type: ADME, Macaca mulatta, Microsome; settings: rhesus monkey
# [18] = Metabolic stability in mouse liver microsomes assessed as half life; assay type: ADME, Microsome
# CYP2B6 = CYP2B6 (Homo sapiens, UniProt P20813); test: Inhibition of human liver microsome CYP2B6 at 0.10 to 50 uM preincubated with NADPH for 0.5 hrs followed by substrate addition by LC-MS/MS method relative to control; assay type: ADME; settings: liver microsomes, dose 0.1-50 µM
# CYP2B6, sequence (P20813 whole entry): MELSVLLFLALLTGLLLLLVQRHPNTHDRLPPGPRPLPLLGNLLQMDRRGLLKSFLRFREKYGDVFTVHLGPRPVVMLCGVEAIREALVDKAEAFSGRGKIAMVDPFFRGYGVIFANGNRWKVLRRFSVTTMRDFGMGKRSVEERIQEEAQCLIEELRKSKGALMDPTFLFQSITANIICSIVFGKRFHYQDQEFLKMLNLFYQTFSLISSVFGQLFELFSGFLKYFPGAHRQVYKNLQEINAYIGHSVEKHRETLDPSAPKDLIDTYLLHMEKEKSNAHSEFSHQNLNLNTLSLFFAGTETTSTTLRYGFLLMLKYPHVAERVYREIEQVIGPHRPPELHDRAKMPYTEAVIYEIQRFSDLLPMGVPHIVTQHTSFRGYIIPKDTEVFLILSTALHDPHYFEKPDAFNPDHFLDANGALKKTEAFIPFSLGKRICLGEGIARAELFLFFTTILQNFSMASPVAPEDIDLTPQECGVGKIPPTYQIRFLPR
# [19] = target: T1, Potassium voltage-gated channel subfamily KQT member 2/member 3 (Rattus norvegicus); test: Agonist activity at rat KCNQ2/3 channel expressed in CHO cells assessed as shift of half voltage of maximal activation at 0.1 uM by patch clamp method; assay type: cell-based; settings: filed as agonist; in short: as §2
# Rattus norvegicus = organism: Rattus norvegicus; test: Potency index, ratio of retigabine ED50 to test compound ED50 for anticonvulsant activity in MES induced rat model of seizure after 1 hr; assay type: functional
# Potassium voltage-gated channel subfamily KQT member 2 (Rattus norvegicus), sequence (O88943 whole entry, the tested form may be a part): as the sequence (O88943 whole entry) above
SMILES,Activity [1] [mV],Activity [2],EC50 [4] [µM],EC50 [5] [µM],ED50 (Mus musculus [6]) [mg/kg],EC50 (Mus musculus [7]) [µM],Activity [9],ED50 (Mus musculus [10]) [mg/kg],ED50 (Mus musculus [11]) [mg/kg],ED50 (Mus musculus [12]) [mg/kg],ED50 (Mus musculus [13]) [mg/kg],further results
CCOC(=O)Nc1ccc(NCc2ccc(F)cc2)cc1N [EZOGABINE],-33.2,1.79,2.04,4.15,38.6,20,Non-Toxic,38.6,> 56,65.9,102,Activity [3]: -34.3 mV; Activity [8]: 100%
C#CCN(Cc1ccc(F)cc1)c1cc(C)c(NC(=O)OC)c(C)c1,-38.5,4.75,0.037,0.0331,1.9,0.05,Non-Toxic,1.9,9.8,16.8,29.9,"AUC(0-t) at 24 h [14]: 321 ng·h/mL; bioavailability [15]: 24.2%; Tmax [16]: 40.2 min; half-life [17]: 18.1 min; half-life [18]: 12.5 min; inhibition at 0.5 h, up to 50 µM (CYP2B6): < 25%; Activity [19]: -60.2 mV; Ratio ED50 (Rattus norvegicus): 2"
